proCasp7 act – activates human procaspase-7, counter-screen for procaspase-3 activators; recombinant procaspase-7, Ac-DEVD-pNA absorbance 405 nm; D23A/D198A/D206A triple mutant, cannot self-cleave; scale: DMSO 0, 5 µM enzyme 100; actives 0.093% (n = 330,000); activation, % at 8.5 µM; AID 463210;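 active = percent activation above the screen-wide mean plus 3 SD, cut at about 25% in these data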
Target sequence (P55210 whole entry D23A/D198A/D206A): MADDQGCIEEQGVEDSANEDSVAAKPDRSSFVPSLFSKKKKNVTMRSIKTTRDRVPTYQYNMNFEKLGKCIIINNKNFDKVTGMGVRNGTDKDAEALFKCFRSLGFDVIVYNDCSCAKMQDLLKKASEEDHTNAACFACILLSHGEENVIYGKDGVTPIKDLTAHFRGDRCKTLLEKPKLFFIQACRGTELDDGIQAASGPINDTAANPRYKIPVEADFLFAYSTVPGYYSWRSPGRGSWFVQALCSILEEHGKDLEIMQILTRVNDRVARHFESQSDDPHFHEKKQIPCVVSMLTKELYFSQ
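Assay system: Uncleavable procaspase-7 mutant enzyme | Input: 2 µM procaspase-7 mutant as dispensed | Timing: 1 h compound preincubation, 2 h substrate cleavage, 25 °C | Repeats: One well per compound | Control set: DMSO wells as 0%, DMSO with 5 µM added PC-7 as 100% | Technique: Epi-absorbance of released pNA at 405 nm, two timepoints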
NR3A LBD binder – NR3A (human) ligand-binding domain modulation | NR3A LBD differential scanning fluorimetry, Tm shift; 0% = protein alone, 100% = glycine-bound protein | Tm shift relative to glycine control, % at 25 µM | actives 2.5% (n = 340,000) | AID 1259313;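 active = melting temperature shift of at least 10% of the positive control shift, at one fixed dose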
aDG glyco act – alpha-DG glycosylation activation; Pro5-aDG cells, alpha-DG glycosylation AlphaScreen (IIH6); 0% Pro5, 100% B10-LARGE cell signal; actives 0.22% (n = 360,000); activation, % at 10 µM;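 active = activation of at least 8% versus controls, or a plate z-score of at least 8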;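 also: Pro5 are CHO cells carrying HIG-tagged alpha-DG that lacks glycosylation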
MPTP inh – blocks calcium-induced mitochondrial swelling; isolated mouse mitochondria, Ca2+ swelling absorbance, 30 min; inhibition, % at 10 µM; actives 1.4% (n = 360,000); AID 602449;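 active = inhibition of 50% or more, scaled per plate between neutral and stimulator controls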;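 also: 0% = DMSO wells given calcium and 100% = 1 mM EGTA wells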
proCasp3 act – activators of human procaspase-3; P42574; recombinant procaspase-3 D3A, Ac-DEVD-pNA absorbance 405 nm; activation, % at 8.5 µM; actives 0.11% (n = 330,000); AID 463141;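 active = activation above the mean of all tested compounds plus 3 SD, cut at about 21% in these data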;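 also: 0% = DMSO alone and 100% = DMSO wells spiked with extra 5 µM PC-3 D3A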
Target sequence (P42574 whole entry D9A/D28A/D175A): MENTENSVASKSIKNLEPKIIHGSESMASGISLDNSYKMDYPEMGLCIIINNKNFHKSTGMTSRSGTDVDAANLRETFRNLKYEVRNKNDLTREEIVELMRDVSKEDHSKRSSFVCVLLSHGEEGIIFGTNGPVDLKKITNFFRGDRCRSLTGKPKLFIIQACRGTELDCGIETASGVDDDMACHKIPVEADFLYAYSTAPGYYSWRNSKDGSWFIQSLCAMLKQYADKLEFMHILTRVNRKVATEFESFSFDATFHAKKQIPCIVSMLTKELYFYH
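Assay system – Procaspase-3 D3A mutant · Benchmarks – DMSO low control, extra-enzyme high control · Technique – 405 nm absorbance of p-nitroaniline, reads at 0 and 120 min · Doses – 8.5 µM nominal · Measure – % activation between DMSO and enzyme-spiked controls · Also added – Ac-DEVD-pNA chromogenic peptide substrate · Schedule – 1 h compound preincubation, 2 h substrate hydrolysis at 25 °C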
Rh123 counter – mitochondrial membrane potential, counter-screen | actives 78% (n = 5,000) | isolated mitochondria, Rhodamine 123 fluorescence | AID 624504 | shares compounds with MPTP inh | inhibition, % at 10 µM; in the data active = inhibition above about 22%;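 also: 0% = DMSO vehicle and 100% = positive control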
MPTP swell DR – MPTP inhibition, dose response swelling confirmation; shares compounds with MPTP inh; isolated mitochondria swelling, absorbance; IC50, µM; actives 58% (n = 780); in the data active = IC50 below about 20 µM
MPTP cs DR – counter-screen for mitochondrial permeability transition pore inhibitors, dose response; shares compounds with MPTP inh; isolated mitochondria counterscreen, fluorescence read-out; IC50, µM; actives 49% (n = 780); AID 651564; in the data active = IC50 below about 80 µM
Numbers without * were called inactive. Only some compounds are listed: those with a hit (about 3.7% of all), similar ones and a draw of the others.

For C[C@H]1Cn2cnc(C(=O)NCc3ccc(CNC(=O)OC(C)(C)C)cc3)c2C(=O)N1 the results were aDG glyco act 0 and MPTP inh 0.
COc1cc(OC)c(OC)cc1CNC(=O)c1cccc(S(=O)(=O)N2CCc3ccccc3C2)c1 was read as NR3A LBD binder -1, aDG glyco act 3, MPTP inh 98* and Rh123 counter 104*.
Cc1cc2nc(-c3ccc(SCC(=O)N4CCOCC4)nc3)[nH]c2cc1C was read as proCasp7 act 10, NR3A LBD binder -1, aDG glyco act 0, MPTP inh -1 and proCasp3 act 3.
`Cc1csc2c(N3CCN(C(=O)NC(C)(C)C)CC3)ncnc12` gave proCasp7 act 5, NR3A LBD binder 5, aDG glyco act 0, MPTP inh 18 and proCasp3 act -15.
COCOc1cccc(CN2CCC2(C)C(=O)Nc2ccc(OC)c(OC)c2)c1 (stereo unspecified) was read as aDG glyco act 0 and MPTP inh -1.
For CC(C)(C)NC(=S)Nc1cccc(C(F)(F)F)c1 the results were proCasp7 act -2, NR3A LBD binder -7, aDG glyco act 0, MPTP inh 65*, proCasp3 act -7 and Rh123 counter 84*.
Screening OC1(c2ccc3ccccc3c2)CCN(Cc2ccccc2)C1 (stereo unspecified) returned proCasp7 act -4, NR3A LBD binder 1, aDG glyco act 2, MPTP inh 55*, proCasp3 act -1, Rh123 counter -3, MPTP swell DR inactive and MPTP cs DR >80.
For COc1ccccc1C=NN=C(NN=Cc1ccccc1OC)NN=Cc1ccccc1OC the results were NR3A LBD binder -2, aDG glyco act 1, MPTP inh 94* and Rh123 counter 97*.
Screening CCOC(=O)c1ccc(NC(=O)Nc2ccon2)cc1 returned proCasp7 act 5, NR3A LBD binder 0, aDG glyco act 0, MPTP inh 50*, proCasp3 act 4 and Rh123 counter 65*.
CC(C)COC(=O)N1CCCCC1c1cc(C(=O)Nc2ccc3c(c2)OCO3)no1 (stereo unspecified) was read as aDG glyco act 0 and MPTP inh 0.
CCCNC(=O)C1(C)CCCN(Cc2ccccc2F)C1 (stereo unspecified) was read as aDG glyco act 0 and MPTP inh -1.
Screening O=C(N/N=C/c1ccc(N2CCOCC2)s1)c1ccccc1Br returned proCasp7 act -10, NR3A LBD binder -2, aDG glyco act 0, MPTP inh 1 and proCasp3 act -11.
Screening O=S(=O)(c1ccc(Cl)cc1)N1CCN(C(=S)Nc2ccc(F)c(Cl)c2)CC1 returned proCasp7 act -19, NR3A LBD binder 18*, aDG glyco act 0, MPTP inh 85*, proCasp3 act -3 and Rh123 counter 88*.
For O=C(Nc1ccc(C(F)(F)F)cc1)N1CCN(c2ccnc3cc(Cl)ccc23)CC1 the results were proCasp7 act 2, NR3A LBD binder 10, aDG glyco act 2, MPTP inh 79*, proCasp3 act -2 and Rh123 counter 81*.
Screening Cc1ccc(-c2nc3sc(C(N)=O)c(N)c3c3c2CCCC3)cc1 returned proCasp7 act -20, NR3A LBD binder -18, aDG glyco act 0, MPTP inh -4 and proCasp3 act -24.
Cc1cc(Nc2ccc(Cl)cc2)nc(NCc2ccccc2)n1 was read as proCasp7 act 3, NR3A LBD binder -2, aDG glyco act 0, MPTP inh 53*, proCasp3 act -4 and Rh123 counter 31*.
Screening COC1(NS(=O)(=O)c2ccc(Br)cc2)C(C)=CC(=O)C=C1C returned proCasp7 act -1, NR3A LBD binder 2, aDG glyco act 0, MPTP inh 78*, proCasp3 act -6, Rh123 counter 4, MPTP swell DR inactive and MPTP cs DR >80.
`CC1(C(=O)NS(=O)(=O)C2CC2)CCCN(C(=O)COCc2ccccc2)C1` (stereo unspecified) gave aDG glyco act 0 and MPTP inh 1.
Screening O=C(Nc1ccc2c(c1)OCO2)Nc1ccc(Cl)cc1Cl returned proCasp7 act -5, NR3A LBD binder 34*, aDG glyco act 0, MPTP inh 83*, proCasp3 act -7 and Rh123 counter 94*.
Cc1ccccc1CNc1ncnc2cc(Cl)ccc12 was read as proCasp7 act 5, NR3A LBD binder 0, aDG glyco act 1, MPTP inh 1 and proCasp3 act 8.
Screening S=C(Nc1cc(Cl)cc(Cl)c1)NC1CCN(Cc2ccccc2)CC1 returned NR3A LBD binder 7, aDG glyco act 2, MPTP inh 54* and Rh123 counter 89*.
For Cc1cc(Cl)c(S(=O)(=O)N2CCSCC2)cc1OCC(=O)NC1CCCCC1 the results were proCasp7 act -13, NR3A LBD binder 1, aDG glyco act 3, MPTP inh 86*, proCasp3 act -7 and Rh123 counter 85*.
`CN(C)S(=O)(=O)c1cccc(NC(=O)CSc2ncnc3ccccc23)c1` gave proCasp7 act -7, NR3A LBD binder -1, aDG glyco act 0, MPTP inh 84*, proCasp3 act 7 and Rh123 counter 66*.
For COc1ccc(C(=O)Nc2ccc(S(=O)(=O)Nc3nccc(C)n3)cc2)cc1 the results were proCasp7 act 6, NR3A LBD binder 1, aDG glyco act 0, MPTP inh 0 and proCasp3 act 2.
Screening Cc1ccc(NCc2nc3ccccc3n2CCOc2ccccc2)cc1 returned proCasp7 act 2, NR3A LBD binder -10, aDG glyco act 0, MPTP inh 2 and proCasp3 act -3.
Cc1noc(C)c1COc1ccccc1C(=O)NC1CCC(C)CC1 (stereo unspecified) was read as proCasp7 act 6, NR3A LBD binder 0, aDG glyco act 0, MPTP inh 0 and proCasp3 act -3.
`FC(F)(F)c1nnc(Nc2ccc(Cl)cc2)s1` gave proCasp7 act -4, NR3A LBD binder 5, aDG glyco act 0, MPTP inh 79*, proCasp3 act -4 and Rh123 counter 75*.
For O=C1/C(=C/c2cccc(Br)c2)SC(=S)N1/N=C/c1cc([N+](=O)[O-])ccc1O the results were proCasp7 act -29, NR3A LBD binder 0, aDG glyco act 0, MPTP inh 61*, proCasp3 act -7, Rh123 counter 12, MPTP swell DR 15* and MPTP cs DR <2.5*.

Compound activity from PubChem.
